“And” between values parts separate entries of the source, which are not always exact repeats. Equal values may be shown once.
System: U2OS
Assay: Multiplex assay against U2OS
Assay type: toxicity, cell-based
Conditions: human, number of replicates 2
Procedure, shortened: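 Per cents of healthy-nucleus cells form the tubulin, mitochondrial-mass and membrane-permeability phenotype values. Live cells were stained at seeding with Hoechst33342, BioTracker Green Microtubule Cytoskeleton Dye, MitoTracker Red and Annexin V Alexa Fluor 680. After compound addition they were imaged on a CQ1 microscope at 37°C and 5% CO2, and CellPathfinder machine-learning gating split them into Hoechst high-intensity objects or normal cells, normal cells into healthy, pyknosed or fragmented nuclei, and pyknosed cells into mitotic or apoptotic.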

[1] = 12 h, 1 µM, compound concentration 1 uM
[2] = 12 h, 10 µM, compound concentration 10 uM
[3] = 24 h, 1 µM, compound concentration 1 uM
[4] = 24 h, 10 µM, compound concentration 10 uM
[5] = 48 h, 1 µM, compound concentration 1 uM
[6] = 48 h, 10 µM, compound concentration 10 uM

SMILES	Population Apoptotic (%) [1]	Population Hoechst High Intensity Objects (%) [1] [%]	Population Apoptotic (%) [2]	Population Healthy Nuclei (%) [2]	Population Hoechst High Intensity Objects (%) [2]	Population Apoptotic (%) [3]	Population Healthy Nuclei (%) [3]	Population Hoechst High Intensity Objects (%) [3] [%]	Population Apoptotic (%) [4]	Population Healthy Nuclei (%) [4] [%]	Population Hoechst High Intensity Objects (%) [4] [%]	Population Apoptotic (%) [5]	Population Fragmented Nuclei (%) [5]	Population Healthy Nuclei (%) [5]	Population Hoechst High Intensity Objects (%) [5] [%]	Population Apoptotic (%) [6]	Population Healthy Nuclei (%) [6]	Population Hoechst High Intensity Objects (%) [6] [%]	further results
CS(=O)(=O)c1ccc(C(=O)Nc2cccc(COc3cc(F)c(Br)cc3CN3CC[C@H](O)C3)c2)c(Cl)c1.O=CO	62% and 55%	0	66% and 54%	36% and 74%	0%	50% and 66%	56%	0	82% and 73%	33	0	58% and 92%	22%	58%	0	88% and 84%	26%	0	Population Pyknosed Nuclei (%) [1]: 19% and 14%; Population Pyknosed Nuclei (%) [2]: 20% and 16%; Total Cell Count [2]: 90 and 192; Population Pyknosed Nuclei (%) [3]: 20% and 10%; Population Pyknosed Nuclei (%) [4]: 19% and 26%; Total Cell Count [4]: 86 and 214; Population Pyknosed Nuclei (%) [5]: 19% and 10%; Population Pyknosed Nuclei (%) [6]: 28%
CS(=O)(=O)c1ccc(C(=O)Nc2cc(F)cc(COc3cc(F)c(Br)cc3CN3CC[C@H](O)C3)c2)c(Cl)c1.O=CO	33% and 58%		60% and 54%			82% and 66%			61% and 71%			63% and 88%	2% and 1%			94% and 89%			Population Fragmented Nuclei (%) [1]: 2%; Population Normal (%) [1]: 100%; Population Normal (%) [2]: 100%; Population Fragmented Nuclei (%) [3]: 2% and 3%; Population Normal (%) [3]: 100% and 96%; Population Normal (%) [4]: 100% and 99%; Population Normal (%) [5]: 100%; Population Normal (%) [6]: 98%
CS(=O)(=O)c1ccc(C(=O)Nc2ccc(F)c(COc3ccc(Br)cc3CNCCO)c2)c(Cl)c1.O=CO	50% and 63%	0	85% and 58%	80% and 77%	2% and 0%	62% and 73%	74% and 90%	0	90% and 71%	68	0	83%		81% and 87%	0	66% and 89%	45% and 67%	0	Population Healthy Nuclei (%) [1]: 75% and 84%; Population Mitotic Cells (%) [1]: 50% and 36%; Population Mitotic Cells (%) [2]: 14% and 41%; Population Mitotic Cells (%) [3]: 37% and 26%; Population Mitotic Cells (%) [5]: 16%
